Calls of active or inactive are those of the source. The rule behind the calls is not given here.
Columns and labels:
HL-60 [1] = assay: Cell cycle arrest in human HL60 cells assessed as accumulation at G1 phase at 1 uM after 18 hrs by propidium iodide staining based flow cytometry (reference value: 51%); assay type: functional
How it was run: (§1)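 HL-60 cells seeded at 1 × 10^5 cells/well, exposed to 1 μM compound for 18 h at 37 °C. Stained 30 min in the dark with propidium iodide (0.05 mg/mL in 0.1% sodium citrate, 0.1% Triton X-100, 100 μg/mL RNase), then DNA content read by flow cytometry. Reported as % cells in each phase; n = 2 replicates from a single experiment.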

HL-60 [2] = assay: Antiproliferative activity against human HL60 cells after 72 hrs by MTT assay; assay type: functional, cell-based; conditions: HL-60, 72 h
How it was run: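 HL-60 cells seeded at 1 × 10^4 cells/well, exposed to 2-fold serial dilutions with paclitaxel as positive control, 72 h at 37 °C. MTT (5 mg/mL in PBS) added for 2 h at 37 °C. Formazan dissolved overnight at 37 °C in 10% SDS/45% dimethylformamide, absorbance read at 570 nm. n = 3 independent experiments, two technical replicates each.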

HL-60 [3] = assay: Cell cycle arrest in human HL60 cells assessed as accumulation at S phase at 1 uM after 18 hrs by propidium iodide staining based flow cytometry (reference value: 27%); assay type: functional; how it was run: as §1
Sus scrofa [4] = species: Sus scrofa; assay: Induction of porcine tubulin polymerization assessed as microtubule stabilization at 27 uM measured at 1 min interval over 100 mins
How it was run: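 Fluorescence-based in vitro assay with purified porcine brain tubulin, run without microtubule-associated proteins and with glycerol omitted from the polymerization buffer. Compound at 27 μM final, with tubulin buffer added just before reading. Kinetic read at 37 °C, λex 360/λem 450 nm, every 1 min for 100 min. n = 3 replicates from a single preparation.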

HL-60 [5] = assay: Cell cycle arrest in human HL60 cells assessed as accumulation at G2/M phase at 1 uM after 18 hrs by propidium iodide staining based flow cytometry (reference value: 22%); assay type: functional; how it was run: as §1
Sus scrofa [6] = species: Sus scrofa; assay: Induction of porcine tubulin polymerization assessed as microtubule stabilization at 2.8 uM measured at 1 min interval over 100 mins
How it was run: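 Fluorescence-based assay with purified porcine brain tubulin, no microtubule-associated proteins, glycerol omitted from polymerization buffer. Compound at 2.8 μM final, paclitaxel 2.8 μM as positive control, vehicle control. Tubulin buffer added immediately before reading. Kinetic read at 37 °C, λex 360/λem 450 nm, every 1 min for 100 min. n = 3 replicates, single preparation.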

In the case of `C=C1C[C@@H]2CCCC(=O)C/C(C)=C\C=C\C(=O)O[C@H]([C@H](O)NC(=O)/C=C\C=C\C)C/C(C)=C/[C@H](C1)O2`, the Activity (HL-60 [1]) is reported as 44%, the IC50 (HL-60 [2]) is reported as 300 nM and the Activity (HL-60 [3]) is reported as 25%. For the same molecule, the Activity (Sus scrofa [4]) was “inactive” and the Activity (HL-60 [5]) was 30%.
With `C=C1C[C@@H]2C/C=C/C(=O)C/C(C)=C\C=C\C(=O)O[C@H]([C@H](O)NC(=O)/C=C/C=C\C)C/C(C)=C/[C@H](C1)O2` the Activity (Sus scrofa [6]) was “Active”, the Activity (HL-60 [1]) was 19% and the IC50 (HL-60 [2]) was 5.3 nM. For the same molecule, the Activity (HL-60 [3]) was 26% and the Activity (HL-60 [5]) was 55%.
For `C=C1C[C@@H]2C/C=C/C(=O)C/C(C)=C/C=C/C(=O)O[C@H]([C@H](O)NC(=O)/C=C\C=C\C)C/C(C)=C/[C@H](C1)O2`, the Activity (Sus scrofa [6]) was “Active”, the Activity (HL-60 [1]) was 16% and the IC50 (HL-60 [2]) was 3.3 nM. It also gave an Activity (HL-60 [3]) of 30% and an Activity (HL-60 [5]) of 54%.
In the case of `C=C1C[C@@H]2C/C=C/C(=O)C/C(C)=C\C=C\C(=O)O[C@H]([C@H](O)NC(=O)/C=C\C=C\C)C/C(C)=C/[C@H](C1)O2` [ZAMPANOLIDE], the Activity (Sus scrofa [6]) is reported as “Active”, the Activity (HL-60 [1]) is reported as 18% and the IC50 (HL-60 [2]) is reported as 3.2 nM. For the same molecule, the Activity (HL-60 [3]) was 28% and the Activity (HL-60 [5]) was 54%.
For `CC(=O)O[C@H]1C(=O)[C@@]2(C)[C@H]([C@H](OC(=O)c3ccccc3)[C@]3(O)C[C@H](OC(=O)[C@H](O)[C@@H](NC(=O)c4ccccc4)c4ccccc4)C(C)=C1C3(C)C)[C@]1(OC(C)=O)CO[C@@H]1C[C@@H]2O` [PACLITAXEL], the Activity (Sus scrofa [6]) was “Active”, the Activity (HL-60 [1]) was 18% and the Activity (HL-60 [3]) was 24%. For the same molecule, the Activity (HL-60 [5]) was 58%.
In the case of `C=C1C[C@@H]2C/C=C/C(=O)C/C(C)=C\C=C\C(=O)O[C@H](C=O)C/C(C)=C/[C@H](C1)O2`, the Activity (HL-60 [1]) is reported as 17%, the IC50 (HL-60 [2]) is reported as 240 nM and the Activity (HL-60 [3]) is reported as 29%. For the same molecule, the Activity (Sus scrofa [4]) was “inactive” and the Activity (HL-60 [5]) was 54%.
